Assay results: publication PMC4545405 (ACS chemical biology, 2013)
Where two headings read alike, the source gives them in different places.

Columns and labels:
[1] = molecular target: PelD (Pseudomonas aeruginosa, UniProt A0A0H2ZD98); experiment: DRaCALA / DRaCALA-HTS inhibition of 32P-cdiGMP binding to PelD; conditions: for fraction bound of 32P-cdiGMP to PelD in DRaCALA-HTS: NCC1 library screen, cutoff 3 standard deviations below the average
[2] = molecular target: T1, WspR (Pseudomonas aeruginosa, UniProt Q9HXT9); experiment: DRaCALA inhibition of 32P-cdiGMP binding to WspR
[3] = tested on: PDE (RocR, PvrR, FimX) or PilZ (Alg44, PA3353) proteins; experiment: DRaCALA inhibition of 32P-cdiGMP binding to PDE and PilZ proteins; set-up: species or system P. aeruginosa; conditions: Eb 50 μM
Summary of the method: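 Purified protein was mixed with ³²P-cdiGMP in the presence of 50 μM test compound or DMSO, then spotted on nitrocellulose. Spots were imaged by phosphorimager. Fraction bound = corrected bound-ligand intensity ÷ total spot intensity.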

[4] = molecular target: T1, WspR; experiment: WspR DGC activity assay by TLC; type: biochemical; conditions: for DGC activity of wild-type WspR (inhibition): 50 μM; for WspR activity after DTT treatment of preincubated WspR: with DTT
[5] = tested on: WspR with C49A substitution; experiment: DGC activity assay of C49A WspR; type: biochemical, Pseudomonas aeruginosa; conditions: 50 μM
Summary of the method: (§1)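 Purified WspR point mutants (C49A, C240A, or AxxA at the RxxD I-site), expressed from cloned alleles. Diguanylate cyclase activity measured by thin-layer chromatography (TLC) with test compound or cdiGMP at 50 μM, against a DMSO control. Compounds were dissolved in DMSO.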

[6] = tested on: WspR with C240A substitution; experiment: DGC activity assay of C240A WspR; type: biochemical, Pseudomonas aeruginosa; conditions: 50 μM
Summary of the method: as §1

[7] = tested on: AxxA WspR (RxxD I-site abolished); experiment: DGC activity assay of AxxA WspR; type: biochemical, Pseudomonas aeruginosa; conditions: 50 μM
Summary of the method: as §1

[8] = tested on: P. aeruginosa PA14; experiment: Growth curves; type: cell-based, Pseudomonas aeruginosa; conditions: 50 μM, LB, 37 °C, 16 hours, vs DMSO
Summary of the method: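 P. aeruginosa PA14 grown overnight in LB at 37 °C with shaking, then subcultured in LB with 50 μM test compound or 2% DMSO alone. Grown with shaking at 37 °C for 16 h. A600 read every 5 minutes.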

[9] = tested on: P. aeruginosa PA14 overexpressing DGCs; experiment: Swim motility assay of PA14 overexpressing DGCs; type: cell-based, Pseudomonas aeruginosa; conditions: for change in swimming motility compared to the DMSO control: PA14 overexpressing PA0847, IPTG; for change in swimming motility compared to the DMSO control / increase in swimming diameter compared to the DMSO control: 50 μM
[10] = tested on: PA14 pMMB-WspR; experiment: Crystal violet pellicle assay, DGC-dependent biofilm formation; type: cell-based, Pseudomonas aeruginosa; conditions: IPTG-induced WspR, static incubation 30 °C, 16 hours
[11] = tested on: PA14 ΔretS; experiment: Crystal violet pellicle assay, DGC-independent biofilm formation; type: cell-based, Pseudomonas aeruginosa
[12] = molecular target: Alg44 (Pseudomonas aeruginosa, UniProt Q9HY69); experiment: DRaCALA / DRaCALA-HTS binding of 32P-cdiGMP to Alg44; conditions: for Kd: Kd of Alg44 binding to 32P-cdiGMP
[13] = PA14 overexpressing PA1107, IPTG
[14] = PA14 overexpressing PA1120, IPTG
[15] = PA14 overexpressing PA1727, IPTG

Chain of Alg44 (Q9HY69 whole entry): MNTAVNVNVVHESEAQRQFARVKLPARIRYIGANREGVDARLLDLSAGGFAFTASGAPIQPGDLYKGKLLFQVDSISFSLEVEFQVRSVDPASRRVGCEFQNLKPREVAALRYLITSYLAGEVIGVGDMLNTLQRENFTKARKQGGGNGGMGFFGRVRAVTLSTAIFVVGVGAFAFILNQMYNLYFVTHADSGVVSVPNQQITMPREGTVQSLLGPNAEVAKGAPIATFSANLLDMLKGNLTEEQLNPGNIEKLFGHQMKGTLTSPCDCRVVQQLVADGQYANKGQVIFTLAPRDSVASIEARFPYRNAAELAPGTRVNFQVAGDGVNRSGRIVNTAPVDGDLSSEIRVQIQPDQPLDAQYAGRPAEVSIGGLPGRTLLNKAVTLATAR

**Q.** Which results are given for `O=c1c2ccccc2[se]n1-c1ccccc1` [Eb, ebselen]?
**A.** IC50 [1]: 5 ± 2 µM; fraction bound of 32P-cdiGMP to PelD in DRaCALA-HTS [1]: below the positive cutoff of 3 standard deviations below the average; inhibition at 50 µM ([1]; read-out: reduction of cdiGMP binding to PelD): 80%; IC50 [2]: 13.6 ± 0.5 µM; inhibition at 50 µM ([2]; read-out: reduction of cdiGMP binding to WspR): 90%; reduction of 32P-cdiGMP binding to PDE or PilZ proteins [3]: ≤ 25%; DGC activity of wild-type WspR (inhibition) [4]: inhibited; inhibition at 50 µM ([4]; read-out: reduction of WspR activity (velocity)): 87%; WspR velocity at varying substrate and Eb concentrations ([4]; varying substrate concentrations): reduced WspR velocity in a concentration dependent manner; WspR activity after DTT treatment of preincubated WspR [4]: returned WspR activity to the level of the DMSO control; DGC activity of C49A WspR (inhibition) [5]: still susceptible to inhibition; DGC activity of C240A WspR (inhibition) [6]: completely refractory; DGC activity of AxxA WspR (inhibition) [7]: no longer inhibited; growth of P. aeruginosa PA14 [8]: No difference in growth; change in swimming motility compared to the DMSO control [9]: no change in swimming motility; increase in swimming diameter compared to the DMSO control [9, 13]: 3.4 fold; increase in swimming diameter compared to the DMSO control [9, 14]: 2.5 fold; increase in swimming diameter compared to the DMSO control [9, 15]: 1.1 fold; increase in swimming diameter compared to the DMSO control ([9]; PA14 overexpressing WspR, IPTG): 2 fold; reduction of biofilm formation compared to the DMSO control [10]: ~ 40%; DGC-independent biofilm formation [11]: Neither Eb nor EbO reduced biofilm formation

**Q.** With `O=C1c2ccccc2[Se](=O)N1c1ccccc1` (centres unmarked) [EbO, ebselen oxide] as the compound, how does the “reduction of cdiGMP binding to PelD” value ([1]; compared to the DMSO control, Eb 50 μM) read?
**A.** ~ 60%

**Q.** What about the IC50 ([1]; read-out: IC50 for PelD (inhibition of cdiGMP binding), DRaCALA) of the same compound?
**A.** 5 ± 2 µM

**Q.** What about the “IC50 for WspR (inhibition of cdiGMP binding)” value ([2]; DRaCALA) of the same compound?
**A.** did not show inhibition

**Q.** What about the “reduction of cdiGMP binding to WspR” value ([2]; compared to the DMSO control, Eb 50 μM, no preincubation) of the same compound?
**A.** ~ 30%

**Q.** What about the “reduction of 32P-cdiGMP binding to WspR after preincubation” value ([2]; preincubation of WspR for 30 minutes before addition of 32P-cdiGMP) of the same compound?
**A.** 86%

**Q.** And the “reduction of 32P-cdiGMP binding to PDE or PilZ proteins” value [3]?
**A.** did not reduce

**Q.** And the “reduction of WspR activity (velocity)” value ([4]; 10 μM GTP, inhibitor 50 μM)?
**A.** 87%

**Q.** And the “DGC activity of wild-type WspR (inhibition)” value [4]?
**A.** inhibited

**Q.** And the “WspR activity after DTT treatment of preincubated WspR” value [4]?
**A.** returned WspR activity to the level of the DMSO control

**Q.** What about the “DGC activity of C49A WspR (inhibition)” value [5] of the same compound?
**A.** still susceptible to inhibition

**Q.** And the “DGC activity of C240A WspR (inhibition)” value [6]?
**A.** completely refractory

**Q.** And the “DGC activity of AxxA WspR (inhibition)” value [7]?
**A.** no longer inhibited

**Q.** And the “growth of P. aeruginosa PA14” value [8]?
**A.** No difference in growth

**Q.** What about the “change in swimming motility compared to the DMSO control” value [9] of the same compound?
**A.** no change in swimming motility

**Q.** And the “increase in swimming diameter compared to the DMSO control” value (“increase in swimming diameter” for short) [9, 13]?
**A.** 4 fold

**Q.** And the “increase in swimming diameter” value [9, 14]?
**A.** 3.4 fold

**Q.** What about the “increase in swimming diameter” value [9, 15] of the same compound?
**A.** 1.3 fold

**Q.** And the “reversal of cdiGMP-mediated repression of swimming, concentration dependence” value ([9]; PA14 overexpressing PA3702, IPTG, different concentrations)?
**A.** at a lower concentration

**Q.** What about the “increase in swimming diameter” value ([9]; PA14 overexpressing WspR, IPTG) of the same compound?
**A.** 2.5 fold

**Q.** What about the “reduction of biofilm formation compared to the DMSO control” value [10] of the same compound?
**A.** ~ 40%

**Q.** What about the DGC-independent biofilm formation [11] of the same compound?
**A.** Neither Eb nor EbO reduced biofilm formation

**Q.** Which “average fraction bound of 32P-cdiGMP to Alg44 with cdiGMP competitor” value ([12]; 384-well plate, 25 μM unlabeled cdiGMP) does the source give for `Nc1nc2c(ncn2[C@@H]2O[C@@H]3COP(=O)(O)O[C@H]4[C@@H](O)[C@H](n5cnc6c(=O)[nH]c(N)nc65)O[C@@H]4COP(=O)(O)O[C@H]3[C@H]2O)c(=O)[nH]1` [cdiGMP, cyclic-di-GMP] here?
**A.** 0.007±0.005

**Q.** What about the Kd ([12]; 384 well format, HTS-DRaCALA) of the same compound?
**A.** 0.239 ± 0.007 µM

**Q.** And the Kd ([12]; fraction bound in individual reaction mixtures)?
**A.** 0.38 ± 0.02 µM

**Q.** What about the “fraction bound of 32P-cdiGMP to PelD in DRaCALA-HTS” value [1] of the same compound?
**A.** no binding was observed

**Q.** What about the “DGC activity of wild-type WspR (inhibition)” value [4] of the same compound?
**A.** inhibited

**Q.** What about the “DGC activity of C49A WspR (inhibition)” value [5] of the same compound?
**A.** still susceptible to inhibition

**Q.** And the “DGC activity of C240A WspR (inhibition)” value [6]?
**A.** inhibited

**Q.** And the “DGC activity of AxxA WspR (inhibition)” value [7]?
**A.** no longer inhibited
